# Lmaj promast – inhibitors of Leishmania major promastigote growth. Leishmania major promastigotes, resazurin fluorescence viability. inhibition, % at 10 µM. 200,000 tested, 9% active; in the data active = inhibition above about 50%;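 note: promastigotes grown with compound for 44 hours at 28 °C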
# Hsp70 act – switches on Hsp70 transcription; AID 1203; 200,000 tested, 0.04% active; activation, % at 10 µM; HeLa Hsp70 promoter luciferase reporter, luminescence; scaled: vehicle 0, proteasome-inhibitor control 100%;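 active = activation above the mean across all tested compounds plus 3 SD, cutoff set per campaign, cut at about 5.5% in these data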
# HSF1 activator – increases HSF-1 driven luciferase reporter signal. NIH3T3-HGL HSF-1 luciferase reporter, MG132, 8 h; 100% = twice DMSO control signal. activation, % at 9 µM. 300,000 tested, 1.7% active. AID 504408;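 active = mean replicate activation of at least 50% with a set share of replicates each reaching 50%; inconclusive = only one of those two conditions met; inactive = mean below 50% and too few replicates reaching it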
# HSF1 inh – HSF1 inhibition; 300,000 tested, 0.77% active; AID 2098; NIH3T3-HGL HSE-luciferase, MG132-induced, luminescence 8 h; hits give low values; activity change, negative = inhibition, % at 7.5 µM (by protocol);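 active = more than half of replicate wells show activity change below -50%, luminescence cut by over half; inconclusive = some wells, but at most half, below -50%; inactive = no replicate well below -50%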;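 note: luciferase reports HSF-1 transcriptional activity via heat shock element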
# T cruzi repl – blocks replication of Trypanosoma cruzi. T. cruzi beta-gal in NIH3T3, luminescence, 90 h. inhibition, % (no concentration beside the values). 300,000 tested, 1.4% active. AID 1885;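 active = mean inhibition across valid replicates above about 55%, limit read from the data; inconclusive = mean below that limit but half or more replicates reach it; inactive = mean below it, under half of replicates reach it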;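 note: signal also drops with host cell toxicity which is not excluded here; higher percent means less beta-gal luminescence so fewer parasites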
#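 Assay system: NIH/3T3 fibroblasts plus reporter T. cruzi. Amount: NIH/3T3 cells, 5,000 per well. Buffer or medium: DMEM, 2% fetal bovine serum. Doses: compound pinned at 50 nL/well, DMSO. Schedule: ≥90 h infection period, 3 h prior cell attachment. Signal: luminescent β-galactosidase signal after 60 min lysis. Read-out: parasite load inhibition, %.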
# A number is an active result; - = inactive; ? = inconclusive; . = not tested or not shown. This is one part of a sample in which hits are shown more often than they occur.
SMILES,Lmaj promast,Hsp70 act,HSF1 activator,HSF1 inh,T cruzi repl
CC(=O)Nc1ccc(Nc2cc(C)nc3c(-c4ccc(Cl)cc4)cnn23)cc1,79,-,-,-,-
C=Cc1ccc(Cn2nc(-c3ccccc3)ccc2=O)cc1,.,.,-,-,-
COc1ccc(-n2nnc3c(SC(C(C)=O)C(=O)N(C)C)ncnc32)cc1 (stereo not given),.,.,-,-,-
CN(C(=O)COc1ccc(-c2nnco2)cc1)C1CCS(=O)(=O)C1 (stereo not given),.,.,-,-,-
CC(C)c1ccc(-c2nn(-c3ccccc3)cc2C(=O)NCC2CCCO2)cc1 (stereo not given),.,.,-,-,-
COc1ccc(C(CNC(=O)c2oc3ccc(C)cc3c2C)N2CCCCC2)cc1 (stereo not given),.,.,-,-,-
Cc1cccc(C(=O)Nc2ccc(C(=O)/C=C/c3cccnc3)cc2)c1,100.5,-,162.9,-,-
COc1ccc(C(C[N+](=O)[O-])c2c(C)[nH]c3ccccc23)cc1OC (stereo not given),-,-,-,-,-
Cc1cccc(C(=O)NC(NCc2ccco2)C(Cl)(Cl)Cl)c1 (stereo not given),-,-,-,-,-
Oc1c(C(Nc2ccccn2)c2cccnc2)cc(Cl)c2cccnc12 (stereo not given),94.5,-,-,-,55.3
CCOc1ccc(NC(=O)c2ccc(NC(=O)c3cn4c5c(c(N6CCN(C)CC6)c(F)cc5c3=O)OCC4C)cc2)cc1 (stereo not given),92.9,-,-,-,-
C#CC[N+](C)(C)CCCCCCCC,-,-,-,-,-
COC(=O)c1cnc(N2CCCN(S(=O)(=O)c3ccc(C(F)(F)F)cc3)CC2)nc1C(F)(F)F,.,.,53,-,55
Cc1ccc(N(C(=O)c2ccc(S(=O)(=O)N3CCCC3)cc2)C2C=CS(=O)(=O)C2)cc1 (stereo not given),.,.,-,-,-
CCOC(=O)C(=O)NCC(c1cccs1)S(=O)(=O)c1ccc(F)cc1 (stereo not given),.,.,-,-,-
O=c1c(Cl)c(NCc2ccccc2Cl)cnn1C12CC3CC(CC(C3)C1)C2,83.5,-,-,-,-
N=C1C(c2nc3ccccc3s2)=C(O)CN1C1CCC(O)CC1 (stereo not given),.,.,-,-,-
Cc1ccc(NC(=S)N2CCN(C(=O)C3CCCO3)CC2)cc1 (stereo not given),-,-,-,-,-
CCCCC(=O)NC(c1ccco1)c1cc(Cl)c2cccnc2c1O (stereo not given),-,-,-,-,62.8
CN(C)CC(CCC(CN(C)C)C(=O)c1ccccc1)C(=O)c1ccccc1 (stereo not given),.,.,-,-69,71
N/C(=N\OC(=O)COc1cc(Cl)c(Cl)cc1Cl)c1ccccn1,-,-,93,-,-
Cc1ccc(C(C[N+](=O)[O-])c2c(-c3ccccc3O)[nH][nH]c2=O)cc1 (stereo not given),100.4,-,-,-,-
CCN(CC)c1ccc(/C=C/c2cccc[n+]2C)c(OC)c1,.,.,-,-,65.6
COc1ccc(-n2c(NN)nc3sc4c(c3c2=O)CCCC4)cc1,-,-,-,-,-
Cc1ccc(S(=O)(=O)Cc2ccc(C(=O)N3CCN(Cc4ccccc4)CC3)o2)cc1,99.0,-,-,-,-
SMILES,Lmaj promast,Hsp70 act,HSF1 activator,HSF1 inh,T cruzi repl
CCN1CCN(C(=O)c2ccc(CSc3ccc(C)cc3)cc2)CC1,100.4,-,-,-,-
COc1ccc(OC)c(/C=C/C(=O)N2C(=O)c3cccc(N)c3C2=O)c1,-,-,86.5,-,-
Cc1cc(C)cc(OCC(=O)OCC(=O)NC2CCCCCCC2)c1,.,.,-,-,-
Cc1nn(C(C)C(=O)N2CCc3ccccc32)c(C)c1[N+](=O)[O-] (stereo not given),-,-,-,-,-
O=C(Nc1ccnn1C1CCN(Cc2cccc(O)c2)CC1)C1CCCC1,.,.,-,-,-
Cc1ccc(NCCC(=O)c2cccc([N+](=O)[O-])c2)cc1,100.4,-,-,-,-
CC(Nc1nc(-c2ccc3c(c2)NC(=O)CO3)cs1)c1ccccc1 (stereo not given),-,-,-,-,-
CCCNC(=O)[C@H]1N2C(=O)c3c(ccc(OC)c3OC)C2SC1(C)C (stereo not given in full),.,.,-,-,-
O=C1C2CCCCN2C(=O)N1CCCN1CCN(c2ccc(F)cc2)CC1 (stereo not given),.,.,57,-,-
C#CCSc1nccc(-c2nn(-c3ccc(C)cc3)ccc2=O)n1,-,-,-,-,-
COc1ccc(Cl)cc1NS(=O)(=O)c1c(C)[nH]c(C)c1C(=O)N1CCCCC1,.,.,-,-,-
CCOc1cccc(CNc2ccc(O)cc2)c1OCc1ccccc1Cl,99.0,-,-,-,-
CCC(C)(C)n1nnnc1C(c1cccnc1)N1CCC(Cc2ccccc2)CC1 (stereo not given),90,-,-,-,64
COc1cc(/C=N/NC(=S)NC2CC3CCC2C3)ccc1O (stereo not given),.,.,57.0,-,-
C/C(=N\NC(=O)CCC(=O)N/N=C(\C)c1ccc(C)o1)c1ccc(C)o1,.,.,-,-,-
O=C(CSc1ccccc1)Nc1ccc(N2CCN(c3ccccc3)CC2)c(F)c1,-,-,55.3,-,-
Cn1c(SCC(=O)Nc2ccc(Br)cn2)nnc1C1CC1,.,.,-,-,-
O=C(CCCn1cc([N+](=O)[O-])cn1)Nc1cccnc1,.,.,-,-,-
O=C(/C=C/c1ccoc1)c1ccccc1O,76,-,-,-,-
CCOC(=O)C1CCCN(Cc2ccc(-c3ccccc3)cc2)C1 (stereo not given),.,.,-,-,68.2
COC(=O)c1ccc(-c2ccco2)n1Cc1nc(-c2ccc(OC)c(OC)c2)oc1C,66,-,-,-,-
CCC(=O)NC(c1ccc(OC)cc1)c1cc(Cl)c2cccnc2c1O (stereo not given),98.2,-,-,-64.5,?
COc1ccc(CNC(=O)C/C(C)=N/NC(=O)COc2cccc(C)c2)cc1,-,-,-,-,-
CCOC(=O)N1CCN(C(=O)CSCc2ccc(Br)cc2)CC1,-,-,-,-,-
COC1C=CC=C(C)C(=O)NC2=CC(=O)C(N)=C(CC(C)CC(OC)C(O)C(C)C=C(C)C1OC(N)=O)C2=O (stereo not given),.,.,69,69,.
SMILES,Lmaj promast,Hsp70 act,HSF1 activator,HSF1 inh,T cruzi repl
CCN(CCNC(=O)C1CCCN(Cc2nc(-c3ccc(OC)cc3)oc2C)C1)c1ccccc1 (stereo not given),51,-,-,-,62
CCOC(=O)C1(Cc2ccccc2)CCN(Cc2csc(C(C)=O)c2)CC1,86,-,-,-,-
Cc1ccc(OCc2cc(C(=O)NCc3cn4ccccc4n3)no2)cc1C,.,.,-,-,-
Cc1ccc(S(=O)(=O)N(C)C)cc1NC(=O)C(C)N(C)Cc1sccc1C (stereo not given),.,.,-,-,-
Cc1cccc(NCc2ccc(O)c3ncccc23)c1C,-,-,-,-63.1,-
O=C(Nc1cccc(-c2cnc3ccccc3n2)c1)c1ccccc1,-,-,-,-,-
O=C(CN1C(=O)COc2ccccc21)NCc1ccc(C(=O)O)cc1,-,-,-,-,-
COc1ccc2cc3cc(C(=O)NCCCN4CCc5ccccc5C4)sc3nc2c1,96,-,-,-,-
Clc1ccc(-c2csc(N3CCOCC3)n2)cc1,-,-,53,-,-
